Data reported in ChEMBL document CHEMBL1139340, “Synthesis, radiosynthesis, and biological evaluation of carbon-11 and fluorine-18 labeled reboxetine analogues: potential positron emission tomography radioligands for in vivo imaging of the norepinephrine transporter” (J Med Chem, 2009).

Legend:
Lung [1] = assay: Biodistribution in Sprague-Dawley rat lung at 300 uCi, iv after 5 mins; format: ADME, organism-based; conditions: in vivo
Pancreas [2] = assay: Biodistribution in Sprague-Dawley rat pancreas at 300 uCi, iv after 5 mins; format: ADME, organism-based; conditions: in vivo
[3] = Ratio of drug uptake in midbrain to caudate of anesthetized rhesus monkey at 15 to 20 mCi after 85 mins postinjection by microPET; format: ADME, organism-based, Macaca mulatta; conditions: in vivo
How it was run: (§1)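 Anesthetized adult male rhesus monkeys given 15–20 mCi of the ¹¹C tracer, alone or after desipramine (0.125 or 0.25 mg/kg) 40 min beforehand. MicroPET emission collected continuously for 125 min and binned. ROIs drawn manually on anatomical landmarks to give time-activity curves. Region-to-caudate uptake ratio taken at 85 min postinjection.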

[4] = Ratio of drug uptake in cerebellum to caudate of awaken rhesus monkey at 15 to 20 mCi after by PET method; format: ADME, tissue-based, Macaca mulatta; conditions: in vivo
How it was run: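 Awake rhesus monkeys imaged on a high-resolution research tomograph for 120 min after injection of the ¹¹C tracer. Images coregistered with composite MRI to define regions of interest. Highest cerebellum-to-caudate uptake ratio read from the time-activity curves.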

Spleen [5] = assay: Biodistribution in Sprague-Dawley rat spleen at 300 uCi, iv after 60 mins; format: ADME, organism-based; conditions: in vivo, 1 h
[6] = Ratio of drug uptake in thalamus to caudate of awaken rhesus monkey at 15 to 20 mCi after by PET method; format: ADME, Macaca mulatta; conditions: in vivo
How it was run: (§2)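 Awake rhesus monkeys imaged on a high-resolution research tomograph (HRRT) for 120 min after radioligand injection; images coregistered with composite MRI to define regions; time-activity curves generated and highest ratio of regional uptake to caudate uptake taken.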

[7] = Ratio of drug uptake in pons to caudate of anesthetized rhesus monkey at 15 to 20 mCi after 85 mins postinjection by microPET; format: ADME, organism-based, Macaca mulatta; conditions: in vivo
How it was run: (§3)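 Anesthetized adult male rhesus monkeys scanned on a microPET P4 after 15–20 mCi of the 11C radioligand; emission collected continuously for 125 min, binned, time-activity curves from manually drawn anatomical ROIs; regional uptake divided by caudate uptake (caudate as NET-poor reference) at 85 min postinjection, at baseline.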

Blood [8] = assay: Biodistribution in Sprague-Dawley rat blood at 300 uCi, iv after 5 mins; format: ADME, organism-based; conditions: in vivo
[9] = Ratio of drug uptake in pons to caudate of anesthetized rhesus monkey at 15 to 20 mCi pretreated with 0.125 mg/kg desipramine by microPET; format: ADME, organism-based, Macaca mulatta; parameters: dose 0.125 mg/kg; conditions: in vivo
How it was run: (§4)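 Anesthetized adult male rhesus monkeys imaged on a microPET P4 system after injection of 15–20 mCi of the 11C-labeled radioligand. Desipramine was given 40 min before radiotracer injection. Emission data were collected continuously for 125 min and binned. ROIs were drawn manually on anatomical landmarks in the reconstructed images. The ratio of region-of-interest to caudate uptake was taken from time-activity curves at 85 min postinjection.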

[10] = Biodistribution in Sprague-Dawley rat testis at 300 uCi, iv after 60 mins; format: ADME, organism-based; conditions: in vivo, 1 h
Lung [11] = assay: Biodistribution in Sprague-Dawley rat lung at 300 uCi, iv after 60 mins; format: ADME, organism-based; conditions: in vivo, 1 h
Muscle tissue [12] = assay: Biodistribution in Sprague-Dawley rat muscle at 300 uCi, iv after 60 mins; format: ADME, organism-based; conditions: in vivo, 1 h
Bone [13] = assay: Biodistribution in Sprague-Dawley rat bone at 300 uCi, iv after 5 mins; format: ADME, organism-based, Bone element; conditions: in vivo
Heart [14] = assay: Biodistribution in Sprague-Dawley rat heart at 300 uCi, iv after 60 mins; format: ADME, organism-based; conditions: in vivo, 1 h
Lung [15] = assay: Biodistribution in Sprague-Dawley rat lung at 300 uCi, iv after 30 mins; format: ADME, organism-based; conditions: in vivo, 0.5 h
Heart [16] = assay: Biodistribution in Sprague-Dawley rat heart at 300 uCi, iv after 5 mins; format: ADME, organism-based; conditions: in vivo
Bone [17] = assay: Biodistribution in Sprague-Dawley rat bone at 300 uCi, iv after 30 mins; format: ADME, organism-based, Bone element; conditions: in vivo, 0.5 h
Pancreas [18] = assay: Biodistribution in Sprague-Dawley rat pancreas at 300 uCi, iv after 60 mins; format: ADME, organism-based; conditions: in vivo, 1 h
Blood [19] = assay: Biodistribution in Sprague-Dawley rat blood at 300 uCi, iv after 60 mins; format: ADME, organism-based; conditions: in vivo, 1 h
Bone [20] = assay: Biodistribution in Sprague-Dawley rat bone at 300 uCi, iv after 15 mins; format: ADME, organism-based, Bone element; conditions: in vivo, 0.25 h
Kidney [21] = assay: Biodistribution in Sprague-Dawley rat kidney at 300 uCi, iv after 30 mins; format: ADME, organism-based; conditions: in vivo, 0.5 h
Liver [22] = assay: Biodistribution in Sprague-Dawley rat liver at 300 uCi, iv after 60 mins; format: ADME, organism-based; conditions: in vivo, 1 h
[23] = Biodistribution in Sprague-Dawley rat testis at 300 uCi, iv after 15 mins; format: ADME, organism-based; conditions: in vivo, 0.25 h
Pancreas [24] = assay: Biodistribution in Sprague-Dawley rat pancreas at 300 uCi, iv after 30 mins; format: ADME, organism-based; conditions: in vivo, 0.5 h
Muscle tissue [25] = assay: Biodistribution in Sprague-Dawley rat muscle at 300 uCi, iv after 15 mins; format: ADME, organism-based; conditions: in vivo, 0.25 h
Pancreas [26] = assay: Biodistribution in Sprague-Dawley rat pancreas at 300 uCi, iv after 15 mins; format: ADME, organism-based; conditions: in vivo, 0.25 h
Liver [27] = assay: Biodistribution in Sprague-Dawley rat liver at 300 uCi, iv after 15 mins; format: ADME, organism-based; conditions: in vivo, 0.25 h
[28] = Biodistribution in Sprague-Dawley rat testis at 300 uCi, iv after 30 mins; format: ADME, organism-based; conditions: in vivo, 0.5 h
Muscle tissue [29] = assay: Biodistribution in Sprague-Dawley rat muscle at 300 uCi, iv after 30 mins; format: ADME, organism-based; conditions: in vivo, 0.5 h
[30] = Ratio of drug uptake in thalamus to caudate of anesthetized rhesus monkey at 15 to 20 mCi after 85 mins postinjection by microPET; format: ADME, organism-based, Macaca mulatta; conditions: in vivo; how it was run: as §3
Blood [31] = assay: Biodistribution in Sprague-Dawley rat blood at 300 uCi, iv after 15 mins; format: ADME, organism-based; conditions: in vivo, 0.25 h
[32] = Ratio of drug uptake in pons to caudate of awaken rhesus monkey at 15 to 20 mCi after by PET method; format: ADME, Macaca mulatta; conditions: in vivo; how it was run: as §2
Brain [33] = assay: Biodistribution in Sprague-Dawley rat brain at 300 uCi, iv after 30 mins; format: ADME, organism-based; conditions: in vivo, 0.5 h
Kidney [34] = assay: Biodistribution in Sprague-Dawley rat kidney at 300 uCi, iv after 5 mins; format: ADME, organism-based; conditions: in vivo
[35] = Ratio of drug uptake in cerebellum to caudate of anesthetized rhesus monkey at 15 to 20 mCi pretreated with 0.125 mg/kg desipramine by microPET; format: ADME, organism-based, Macaca mulatta; parameters: dose 0.125 mg/kg; conditions: in vivo; how it was run: as §4
[36] = Ratio of drug uptake in cerebellum to caudate of anesthetized rhesus monkey at 15 to 20 mCi after 85 mins postinjection by microPET; format: ADME, organism-based, Macaca mulatta; conditions: in vivo; how it was run: as §1
Heart [37] = assay: Biodistribution in Sprague-Dawley rat heart at 300 uCi, iv after 30 mins; format: ADME, organism-based; conditions: in vivo, 0.5 h
Blood [38] = assay: Biodistribution in Sprague-Dawley rat blood at 300 uCi, iv after 30 mins; format: ADME, organism-based; conditions: in vivo, 0.5 h
Kidney [39] = assay: Biodistribution in Sprague-Dawley rat kidney at 300 uCi, iv after 15 mins; format: ADME, organism-based; conditions: in vivo, 0.25 h
Muscle tissue [40] = assay: Biodistribution in Sprague-Dawley rat muscle at 300 uCi, iv after 5 mins; format: ADME, organism-based; conditions: in vivo
[41] = Biodistribution in Sprague-Dawley rat testis at 300 uCi, iv after 5 mins; format: ADME, organism-based; conditions: in vivo
Spleen [42] = assay: Biodistribution in Sprague-Dawley rat spleen at 300 uCi, iv after 30 mins; format: ADME, organism-based; conditions: in vivo, 0.5 h
Spleen [43] = assay: Biodistribution in Sprague-Dawley rat spleen at 300 uCi, iv after 15 mins; format: ADME, organism-based; conditions: in vivo, 0.25 h
Brain [44] = assay: Biodistribution in Sprague-Dawley rat brain at 300 uCi, iv after 60 mins; format: ADME, organism-based; conditions: in vivo, 1 h
Lung [45] = assay: Biodistribution in Sprague-Dawley rat lung at 300 uCi, iv after 15 mins; format: ADME, organism-based; conditions: in vivo, 0.25 h
Brain [46] = assay: Biodistribution in Sprague-Dawley rat brain at 300 uCi, iv after 15 mins; format: ADME, organism-based; conditions: in vivo, 0.25 h
Kidney [47] = assay: Biodistribution in Sprague-Dawley rat kidney at 300 uCi, iv after 60 mins; format: ADME, organism-based; conditions: in vivo, 1 h
Spleen [48] = assay: Biodistribution in Sprague-Dawley rat spleen at 300 uCi, iv after 5 mins; format: ADME, organism-based; conditions: in vivo
Liver [49] = assay: Biodistribution in Sprague-Dawley rat liver at 300 uCi, iv after 30 mins; format: ADME, organism-based; conditions: in vivo, 0.5 h
[50] = Ratio of drug uptake in midbrain to caudate of anesthetized rhesus monkey at 15 to 20 mCi pretreated with 0.125 mg/kg desipramine by microPET; format: ADME, organism-based, Macaca mulatta; parameters: dose 0.125 mg/kg; conditions: in vivo; how it was run: as §4
[51] = Ratio of drug uptake in midbrain to caudate of awaken rhesus monkey at 15 to 20 mCi after by PET method; format: ADME, Macaca mulatta; conditions: in vivo; how it was run: as §2
[52] = Ratio of drug uptake in thalamus to caudate of anesthetized rhesus monkey at 15 to 20 mCi pretreated with 0.125 mg/kg desipramine by microPET; format: ADME, organism-based, Macaca mulatta; parameters: dose 0.125 mg/kg; conditions: in vivo; how it was run: as §4
Liver [53] = assay: Biodistribution in Sprague-Dawley rat liver at 300 uCi, iv after 5 mins; format: ADME, organism-based; conditions: in vivo
Heart [54] = assay: Biodistribution in Sprague-Dawley rat heart at 300 uCi, iv after 15 mins; format: ADME, organism-based; conditions: in vivo, 0.25 h
Brain [55] = assay: Biodistribution in Sprague-Dawley rat brain at 300 uCi, iv after 5 mins; format: ADME, organism-based; conditions: in vivo
Bone [56] = assay: Biodistribution in Sprague-Dawley rat bone at 300 uCi, iv after 60 mins; format: ADME, organism-based, Bone element; conditions: in vivo, 1 h

[11CH3]c1ccccc1O[C@@H](c1ccccc1)[C@@H]1CNCCO1
Drug uptake (Lung [1]): 15.3 % ID/g | Drug uptake (Pancreas [2]): 1.59 % ID/g | Ratio [3]: 1.43 | Ratio [4]: 0.93 | Drug uptake (Spleen [5]): 0.49 % ID/g | Ratio [6]: 1.25 | Ratio [7]: 1.44 | Drug uptake (Blood [8]): 0.13 % ID/g | Ratio [9]: 1.13 | Drug uptake [10]: 0.15 % ID/g | Drug uptake (Lung [11]): 1.98 % ID/g | Drug uptake (Muscle tissue [12]): 0.22 % ID/g | Drug uptake (Bone [13]): 0.48 % ID/g | Drug uptake (Heart [14]): 0.62 % ID/g | Drug uptake (Lung [15]): 3.63 % ID/g | Drug uptake (Heart [16]): 3.43 % ID/g | Drug uptake (Bone [17]): 0.2 % ID/g | Drug uptake (Pancreas [18]): 0.63 % ID/g | Drug uptake (Blood [19]): 0.04 % ID/g | Drug uptake (Bone [20]): 0.37 % ID/g | Drug uptake (Kidney [21]): 0.56 % ID/g | Drug uptake (Liver [22]): 0.29 % ID/g | Drug uptake [23]: 0.18 % ID/g | Drug uptake (Pancreas [24]): 0.77 % ID/g | Drug uptake (Muscle tissue [25]): 0.22 % ID/g | Drug uptake (Pancreas [26]): 0.83 | Drug uptake (Liver [27]): 0.77 % ID/g | Drug uptake [28]: 0.19 % ID/g | Drug uptake (Muscle tissue [29]): 0.22 % ID/g | Ratio [30]: 1.3 | Drug uptake (Blood [31]): 0.05 % ID/g | Ratio [32]: 1.13 | Drug uptake (Brain [33]): 0.55 % ID/g | Drug uptake (Kidney [34]): 2.66 % ID/g | Ratio [35]: 1.04 | Ratio [36]: 1.25 | Drug uptake (Heart [37]): 1.07 % ID/g | Drug uptake (Blood [38]): 0.05 % ID/g | Drug uptake (Kidney [39]): 0.85 % ID/g | Drug uptake (Muscle tissue [40]): 0.25 % ID/g | Drug uptake [41]: 0.18 % ID/g | Drug uptake (Spleen [42]): 1.13 % ID/g | Drug uptake (Spleen [43]): 1.79 % ID/g | Drug uptake (Brain [44]): 0.25 % ID/g | Drug uptake (Lung [45]): 6.92 % ID/g | Drug uptake (Brain [46]): 0.72 % ID/g | Drug uptake (Kidney [47]): 0.31 % ID/g | Drug uptake (Spleen [48]): 3.5 % ID/g | Drug uptake (Liver [49]): 0.46 % ID/g | Ratio [50]: 1.2 | Ratio [51]: 1.2 | Ratio [52]: 1.1 | Drug uptake (Liver [53]): 0.28 % ID/g | Drug uptake (Heart [54]): 1.49 % ID/g | Drug uptake (Brain [55]): 0.9 % ID/g | Drug uptake (Bone [56]): 0.17 % ID/g
